Tests used:
[1] = biological target: T1, Renin (Homo sapiens) (UniProt P00797); assay: Percent inhibition of compound against renin monkey plasma at 10E-6 M; type: cell-free; conditions: Cercopithecidae, target entry is the homologue from another species
T1 sequence (whole entry): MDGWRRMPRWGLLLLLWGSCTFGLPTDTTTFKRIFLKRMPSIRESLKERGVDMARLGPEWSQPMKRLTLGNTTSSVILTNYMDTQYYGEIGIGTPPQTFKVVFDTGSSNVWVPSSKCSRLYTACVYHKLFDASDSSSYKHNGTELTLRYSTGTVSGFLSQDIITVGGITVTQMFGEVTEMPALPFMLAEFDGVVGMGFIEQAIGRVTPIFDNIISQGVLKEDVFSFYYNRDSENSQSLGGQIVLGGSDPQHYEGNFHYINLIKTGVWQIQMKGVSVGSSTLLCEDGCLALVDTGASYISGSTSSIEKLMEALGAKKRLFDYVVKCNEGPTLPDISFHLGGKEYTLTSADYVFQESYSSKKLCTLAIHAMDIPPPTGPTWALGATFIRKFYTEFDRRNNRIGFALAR
Outline: (§1)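 Renin activity in monkey plasma, with inhibition measured as angiotensin I generated, quantified by radioimmunoassay following Haber's method.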

[2] = Binding affinity of compound against endothiapepsin
Outline: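 Reactions at 37 °C in 0.1 M sodium formate pH 3.5 with 4% DMSO (inhibitor stocks in DMSO). Enzyme preincubated 3 min at 37 °C. Initial rates taken at six substrate levels (0.8Km–10Km), then at ≥3 substrate levels after preincubation with ≥2 inhibitor concentrations. Ki fitted by Marquardt analysis to competitive-inhibition equation.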

[3] = biological target: T2, Renin (Homo sapiens, UniProt P00797); assay: Inhibitory concentration of compound against renin human plasma; type: cell-free
T2 sequence (P00797 whole entry): T1 sequence (whole entry)

[4] = biological target: T1, Renin (Homo sapiens); assay: Percent inhibition of compound against renin monkey plasma at 10 e-6 M; conditions: Cercopithecidae, target entry is the homologue from another species
[5] = biological target: T1, Renin (Homo sapiens); assay: Percent inhibition of compound against renin monkey plasma at 10e-6 M; type: cell-free; conditions: Cercopithecidae, target entry is the homologue from another species; outline: as §1
[6] = biological target: T1, Renin (Homo sapiens); assay: Percent inhibition of compound against renin human plasma at 10 e-6 M; type: cell-free

SMILES | Ki [2] [µM] | IC50 [3] [µM] | also measured
CC(C)CC(O)C(O)C(CC1CCCCC1)NC(=O)c1cccc(NC(=O)CSc2ccccc2)c1 (stereo unspecified) | – | – | inhibition [1]: 12.6%
CC(C)CC(NC(=O)CC(O)C(CC1CCCCC1)NC(=O)CCC(O)C(Cc1ccccc1)NC(=O)OC(C)(C)C)C(=O)NCc1cccc(CN)c1 (stereo unspecified) | 16 | 0.022 | –
COC(=O)C(C)(NC(=O)C(Cc1ccccc1)NS(=O)(=O)N1CCOCC1)C(=O)NC(CC1CCCCC1)C(O)C(O)CC(C)C (stereo unspecified) | – | – | inhibition [4]: 4.4%
CCC(C)CNC(=O)CC(O)C(CC(C)C)NC(=O)C(CCCC/N=C(/S)NC)NC(=O)C(Cc1ccccc1)NS(=O)(=O)N(C)C (stereo unspecified) | – | 0.025 | –
CCSC(NC(=O)[C@H](Cc1ccccc1)NS(=O)(=O)N1CCOCC1)C(=O)N[C@@H](CC1CCCCC1)[C@@H](O)[C@@H](O)CC(C)C (stereo partly specified) | 0.0065 | – | –
CC(C)CC(O)C(O)C(CC1CCCCC1)NC(=O)c1cc(NC(=O)CSc2ccccc2)ccc1CO (stereo unspecified) | – | – | inhibition [5]: 4.4%
CCC(C)CNC(=O)C(CC(C)C)CC(O)C(CC1CCCCC1)NC(=O)C(Cc1c[nH]cn1)NC(=O)C(Cc1cccc2ccccc12)Cc1cccc2ccccc12 (stereo unspecified) | 0.24 | 0.17 | –
CCC(C)CNC(=O)CP(=O)(O)C(CC(C)C)NC(=O)C(Cc1c[nH]cn1)NC(=O)C(Cc1ccccc1)NC(=O)OC(C)(C)C (stereo unspecified) | 0.11 | – | inhibition [6]: 3.3%

From ChEMBL document CHEMBL1126919, “Analyses of ligand binding in five endothiapepsin crystal complexes and their use in the design and evaluation of novel renin inhibitors” (J Med Chem, 1993)
